Screens deposited in PubChem BioAssay by Sanford-Burnham Center for Chemical Genomics.
The list is a sample of the results.
Apaf1 activ: activates human Apaf-1 apoptosome | activity change, negative = activation, % at 20 µM | O14727 | Apaf-1 apoptosome caspase-3 activation, DEVD-Rh110 fluorescence; stronger effect = lower value | 330,000 compounds, 0.31% hits;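 active = activity change at or below -40% at 20 µM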
Target sequence (O14727 whole entry, looked up): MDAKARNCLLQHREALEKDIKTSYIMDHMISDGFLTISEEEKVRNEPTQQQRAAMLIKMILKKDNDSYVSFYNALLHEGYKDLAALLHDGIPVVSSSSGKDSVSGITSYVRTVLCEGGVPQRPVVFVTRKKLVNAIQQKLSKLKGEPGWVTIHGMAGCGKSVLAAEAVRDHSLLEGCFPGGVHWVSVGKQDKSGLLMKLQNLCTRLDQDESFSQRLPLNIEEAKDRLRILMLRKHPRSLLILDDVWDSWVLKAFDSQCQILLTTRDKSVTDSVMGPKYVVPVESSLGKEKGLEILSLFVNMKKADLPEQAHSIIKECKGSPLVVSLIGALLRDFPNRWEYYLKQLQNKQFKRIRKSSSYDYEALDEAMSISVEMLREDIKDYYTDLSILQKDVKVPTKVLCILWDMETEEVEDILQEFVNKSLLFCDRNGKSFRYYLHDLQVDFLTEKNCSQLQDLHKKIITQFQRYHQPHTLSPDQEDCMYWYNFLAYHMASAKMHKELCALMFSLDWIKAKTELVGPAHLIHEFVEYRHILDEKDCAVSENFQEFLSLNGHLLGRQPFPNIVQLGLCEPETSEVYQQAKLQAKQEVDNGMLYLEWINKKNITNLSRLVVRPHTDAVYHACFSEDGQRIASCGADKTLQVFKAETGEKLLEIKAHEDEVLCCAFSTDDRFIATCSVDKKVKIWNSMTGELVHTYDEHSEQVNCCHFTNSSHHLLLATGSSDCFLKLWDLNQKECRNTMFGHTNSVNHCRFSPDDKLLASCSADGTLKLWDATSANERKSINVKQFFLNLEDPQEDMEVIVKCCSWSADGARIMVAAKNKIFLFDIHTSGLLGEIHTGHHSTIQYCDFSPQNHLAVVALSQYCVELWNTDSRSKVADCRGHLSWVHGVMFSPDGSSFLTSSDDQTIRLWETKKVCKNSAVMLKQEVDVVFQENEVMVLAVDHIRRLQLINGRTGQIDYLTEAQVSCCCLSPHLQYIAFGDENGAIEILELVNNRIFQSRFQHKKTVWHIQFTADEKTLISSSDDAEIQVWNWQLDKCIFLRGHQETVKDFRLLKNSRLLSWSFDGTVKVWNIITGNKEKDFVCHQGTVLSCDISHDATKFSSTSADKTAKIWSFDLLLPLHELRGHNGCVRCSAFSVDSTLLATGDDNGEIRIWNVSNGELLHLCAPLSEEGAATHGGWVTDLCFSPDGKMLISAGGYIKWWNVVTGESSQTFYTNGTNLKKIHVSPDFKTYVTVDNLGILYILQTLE
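system = biochemical Apaf-1 apoptosome reconstitution | buffer or medium = 20 mM HEPES pH 7.5 with CHAPS, BSA | also added = dATP and cytochrome c as apoptosome triggers, (Z-DEVD)2-Rh110 substrate | incubation = 30 min compound preincubation and 50 min reaction, both room temperature | measured by = fluorescence, 540 nm emission, 480 nm excitation | read-out basis = Caspase-3 cleavage activity downstream of Apaf-1 activation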
Rh110 interf act: Rh110 signal interference in Apaf-1 activator counter-screen. shares compounds with Apaf1 activ. Rh110 fluorescence interference, quenched caspase reaction, Ex480/Em540. fluorescence interference (activity change), % at 20 µM, hits read low. 980 tested, under 10 active. AID 504616;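 active = mean activity change at or below -40% when tested at 20 µM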
Apaf-1 act conf2: confirmation of human Apaf-1 activators; reconstituted apoptosome caspase-3 activity, DEVD-Rh110 fluorescence; stronger effect = lower value; shares compounds with Apaf1 activ; activity change, negative = activation, % at 20 µM; 980 compounds, 5% hits;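 active = mean activity change at or below -40%, meaning activation of 40% or more, at 20 µM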
Apaf1 act interf: shows fluorescence interference in the Apaf-1 activator assay format; shares compounds with Apaf1 activ; fluorescence interference counterscreen; EC50, µM; 55 tested, under 10 active; AID 588592; call rule not given here
The depositor's hits bear a star; nt = not tested or not shown.

SMILES	Apaf1 activ	Rh110 interf act	Apaf-1 act conf2	others
O=C(N/N=C/c1ccccc1O)C1(O)c2ccccc2-c2ccccc21	-59*	6	13
COc1ccc(-c2nc(-c3ccccc3)nc(N3CCN(C)CC3)c2C#N)cc1	41	nt	nt
CCC[C@@H](CN1CCC[C@H]1CN1C(N)=NC[C@H]1CC(C)C)N1C[C@@H]([C@H](C)CC)N(CCCC2CCCC2)C1=N	53	nt	nt
CCN(CC)CCN(C(=O)c1ccc2c(c1)CCCC2)c1nc2ccc(C)cc2s1	51	nt	nt
Cc1noc(C)c1COc1ccccc1C(=O)N1CCN(c2cccc(Cl)c2)CC1	52	nt	nt
CC(=O)Nc1cccc(C(=O)NC(C)c2ccc(-n3ccnc3)cc2)c1 (configuration not stated)	41	nt	nt
OC(c1cc(C(F)(F)F)nc2c(C(F)(F)F)cccc12)C1CCCCN1 (configuration not stated)	48	nt	nt
COc1ccc(/C=N/NC(=O)CCn2cnc(-c3ccccc3)c2-c2ccccc2)cc1	54	nt	nt
CCCN1C(=O)/C(=C/c2cc(C)n(C)c2C)SC1=Nc1ccc(OC)cc1	41	nt	nt
C#CCOCCOCCOCCNc1nc(N2CCN(C(=O)[C@H]([C@@H](C)CC)n3cc([C@@H](N)CC(C)C)nn3)CC2)nc(N2CCN(C(=O)[C@H](Cc3cc4ccccc4[nH]3)n3cc([C@@H](N)Cc4ccc(O)cc4)nn3)CC2)n1	56	nt	nt
NC(=O)/C(=C/c1ccc2c(c1)OCO2)NC(=O)c1ccco1	-44*	1	1
CCOc1ccc(NS(=O)(=O)c2ccc(C(=O)N(CC)CC(=O)NCc3cccs3)cc2)cc1	61	nt	nt
O=C(CCNC(=O)c1ccc(Cl)cc1)NCCCN1CCOCC1	48	nt	nt
CCN(CC)C(=O)Cn1cc(S(=O)(=O)CC(=O)N2CCOCC2)c2ccccc21	-56*	12	12
Cc1cccc(C)c1NC(=O)CN(C)C(=O)c1ccccc1SCC(=O)N1CCCC1	42	nt	nt
S=c1nc(-c2ccc(Cl)cc2)[nH][nH]1	-396*	8	14
COc1ccc(-c2noc(COc3ccc4ccccc4c3Br)n2)cc1OC	-136*	0	7
COc1ccc(NC(=O)c2c[nH]n3c(=O)cc(C4CCN(C(=O)OC(C)(C)C)CC4)nc23)cc1Cl	42	nt	nt
CN1CCN(CCc2nc3cc(NC(=O)COc4ccccc4)ccc3n2C)CC1	57	nt	nt
COC(=O)C1=C(C)N(Cc2ccccc2)C(=NCc2cccc(C(F)(F)F)c2)N[C@H]1c1cccc(C(F)(F)F)c1	74	nt	nt
COc1cc(/C=C/c2nc(N)nc(-c3ccccc3O)n2)cc(OC)c1OC	-517*	14	17
C/C=N/NC(=O)c1cc(Br)ccc1O	57	nt	nt
O=C(O)c1ccc2c(c1)-c1nc3ccccc3n1C2=O	-113*	-2	-1
Cn1nc(-c2ccccn2)nc2c(=O)n(C)c(=O)nc1-2	98	nt	nt
COc1ccc(C(=O)Nc2ccc(C(=O)c3ccccc3)cc2)cc1	-385*	-2	2
SMILES	Apaf1 activ	Rh110 interf act	Apaf-1 act conf2	others
Cc1ccc(NC(=O)C2CCCN2C(=O)NC2CCCCC2)cc1C (configuration not stated)	-120*	13	9
NS(=O)(=O)c1cccc(NC(=O)CCS(=O)(=O)c2ccc(Cl)cc2)c1	-254*	2	3
COCCN1C=C2C(=O)C(C)(OC(=O)CCC(=O)OC)C(=O)C(Br)=C2C=C1c1ccc(OC)cc1 (configuration not stated)	77	nt	nt	Apaf1 act interf=>100
COc1cccc(/C=C2\SC(=S)N(CCCC(=O)N3CCCCC3)C2=O)c1	-137*	11	15
Cn1c(SCC(=O)n2c3c(c4ccccc42)CCCC3)nnc1-c1ccccc1	43	nt	nt
COc1ccc(Cl)cc1C(=O)NNC(=O)COC(=O)c1ccc(Br)o1	-41*	11	13
Clc1cccc(CSc2nnc(-c3ccccn3)n2Cc2ccco2)c1	42	nt	nt
CN(C)c1ncc(C2=C(Cl)C(=O)C(N3CCCC3)=C(Cl)C2=O)s1	83	nt	nt
CCOC(=O)C1CCCN(C2CCN(Cc3nc(Cc4ccccc4)no3)CC2)C1 (configuration not stated)	-72*	0	11
C#CCOCCOCCOCCNc1nc(N2CCN(C(=O)CCCCCCCCCCNC(=O)[C@H](CCCCN)n3cc(C)nn3)CC2)nc(N2CCN(C(=O)CCCCCCCCCCNC(=O)[C@@H]([C@H](C)CC)n3cc(CCCCCN)nn3)CC2)n1	82	nt	nt
Cc1[nH]n(-c2ccccc2)c(=S)c1C=NCCCN=Cc1c(C)[nH]n(-c2ccccc2)c1=S	63	nt	nt
C#CCOCCOCCOCCNc1nc(N2CCN(C(=O)CCCCCCCCCCNC(=O)[C@H]([C@@H](C)CC)n3cc(CCCCN=C(N)N)nn3)CC2)nc(N2CCN(C(=O)CCCCCCCCCCNC(=O)[C@H]([C@@H](C)CC)n3cc(CCCCN=C(N)N)nn3)CC2)n1	41	nt	nt
CC1(C)CC(=O)C(C=Nc2ccc(O)c(N=CC3=C(O)CC(C)(C)CC3=O)c2)=C(O)C1	47	nt	nt
O=C(C(Cc1ccccc1)N1C(=O)c2ccccc2C1=O)N1c2ccccc2CCc2ccccc21 (configuration not stated)	40	nt	nt
CCC[C@@H](CN1CCC[C@H]1CN1C(N)=NC[C@@H]1Cc1ccccc1)N1C[C@@H]([C@H](C)CC)N(CCCC2CCCC2)C1=N	77	nt	nt
CN1CCN(c2ccc(NC(=O)COc3ccccc3)cc2Cl)CC1	49	nt	nt
COc1ccc(-c2nc3nc(C)c(Cc4ccccc4)c(=O)n3[nH]2)cc1	49	nt	nt	Apaf1 act interf=>100
COc1ccc(N2CCN(C(=O)c3ccc(COc4ccc5c(C)cc(=O)oc5c4)cc3)CC2)cc1	58	nt	nt
CC[C@]12c3[nH]c4ccc(Cl)cc4c3CCN1C(=O)[C@@H](CC(=O)NCC13CC4CC(CC(C4)C1)C3)C[C@@H]2C(=O)N1CCN(C(=O)c2ccco2)CC1	44	nt	nt
O=c1[nH]c(=O)n(C2CCCCCC2)c(O)c1C=NCc1ccc(F)cc1	40	nt	nt
Cc1ccc(CNc2ccc(O)cc2)cc1	94	nt	nt
O=[N+]([O-])c1cc(CN2CCN(c3cccc(C(F)(F)F)c3)CC2)c2cccnc2c1O	42	nt	nt
CN(c1ccccc1)c1cc(Br)nc(Br)c1	-47*	11	10
Nc1ncc2[nH]cnc2n1	-4	nt	nt
CC(=O)c1ccc2c(c1)C1C=CCC1C(c1ccncc1)N2 (configuration not stated)	60	nt	nt
SMILES	Apaf1 activ	Rh110 interf act	Apaf-1 act conf2	others
COc1ccc(N2CCN(C(=O)Cc3ccc(OC)c(OC)c3)CC2)cc1	-535*	6	-4
c1ccc2c(C[C@@H]3CNCCN3CC3CCCCC3)cccc2c1	44	nt	nt
O=C(Nc1nc2ccsc2c(=O)s1)c1ccco1	-136*	0	-56*	Apaf1 act interf=>100
O=C(c1ccccc1)c1ccc(OCC(O)CNC2CCCc3ccccc32)cc1 (configuration not stated)	52	nt	nt
CCn1nc(C)c(NC(=O)CCSc2nc(-c3ccco3)cc(C(F)(F)F)n2)c1C	-246*	-2	16
CC(C)(C)NS(=O)(=O)c1ccc(CCC(=O)O)cc1	-99*	nt	nt
CC(C)(C)c1ccc(OCCOc2ccc(C(C)(C)C)cc2NC=O)c(NC=O)c1	41	nt	nt
COc1cccc(N2CCN(CC(=O)Nc3ccccc3C(=O)NCCc3ccccc3)CC2)c1	50	nt	nt
